From ChEMBL document CHEMBL1123010, “Nucleosides. 133. Synthesis of 5-alkenyl-1-(2-deoxy-2-fluoro-beta-D-arabinofuranosyl)cytosines and related pyrimidine nucleosides as potential antiviral agents” (J Med Chem, 1985)

What was measured:
[1] = target: T1, Thymidine kinase (Human herpesvirus 2) (UniProt Q6L709); experiment: Effect on thymidine kinase in the herpes simplex type-2 infected cells; assay type: functional; parameters: concentration or dose not given beside the values
T1 sequence (whole entry): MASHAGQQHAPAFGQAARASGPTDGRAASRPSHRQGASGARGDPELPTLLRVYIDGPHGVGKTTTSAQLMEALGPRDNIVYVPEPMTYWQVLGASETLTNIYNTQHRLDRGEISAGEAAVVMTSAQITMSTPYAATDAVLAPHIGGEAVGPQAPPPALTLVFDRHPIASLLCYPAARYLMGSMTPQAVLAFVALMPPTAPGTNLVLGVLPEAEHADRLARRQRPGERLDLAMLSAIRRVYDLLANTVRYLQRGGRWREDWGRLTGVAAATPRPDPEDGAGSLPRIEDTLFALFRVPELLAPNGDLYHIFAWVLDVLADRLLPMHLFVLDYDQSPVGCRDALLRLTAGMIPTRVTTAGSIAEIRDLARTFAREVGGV

[2] = tested on: P815; experiment: In vitro inhibitory activity against P815/ara-C cell line; assay type: functional; conditions: Mus musculus, read-out: ID50 (the source's name)
Outline: (§1)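 Mouse leukemia cells (L1210/0, P815/0, P815/Ara-C) at 4×10^4 cells/mL in McCoy's 5A with 15% fetal calf serum, nucleoside added as 20-fold concentrate; 96 h at 37 °C in 5% CO2. Cells Coulter-counted, percent growth inhibition and 50% growth-inhibiting concentration calculated.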

[3] = tested on: L1210; experiment: In vitro inhibitory activity against L1212/0 cell line; assay type: functional; conditions: Mus musculus, read-out: ID50 (the source's name); outline: as §1
[4] = tested on: Human alphaherpesvirus 1; experiment: Antiviral activity against herpes simplex type-1 expressed as ED90; assay type: functional
Outline: (§2)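 Plaque reduction in confluent mycoplasma-free Vero cells infected with HSV-1 strain F or HSV-2 strain G (about 100 plaques/well), rocked 1 h, inoculum removed, PBS (pH 7.2) wash. Five or more drug concentrations in maintenance medium with 0.1% pooled human globulin, in replicate.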

[5] = tested on: Human alphaherpesvirus 2 (HSV-2); experiment: Ratio of ID50/ID90 in HSV-2 infected cells; assay type: ADME, organism-based; conditions: human alphaherpesvirus 2, HSV-2 infected cells; read-out: Therapeutic index
Outline: (§3)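 Ratio of two measurements. ID50 came from 3-day growth of rapidly dividing Vero cells, by linear regression. ED90 came from plaque reduction in confluent Vero cells infected with HSV-1 strain F or HSV-2 strain G (about 100 plaques/well). After 1 h adsorption, compounds were added at ≥5 concentrations in medium with 0.1% human globulin. Plaques grew 48 h, then were formalin-fixed, crystal-violet-stained and counted; regression was against log concentration.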

[6] = tested on: Vero; experiment: Cytotoxic activity against vero cells was evaluated.; assay type: functional; conditions: Chlorocebus sabaeus, read-out: ID50 (the source's name)
Outline: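 Drug toxicity measured in rapidly dividing Vero cells over 3 days; 50% inhibitory dose (ID50) derived by linear regression analysis.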

[7] = tested on: Human alphaherpesvirus 1; experiment: Antiviral activity against herpes simplex type-1 expressed as ED50; assay type: functional; conditions: read-out: ED50 (the source's name); outline: as §2
[8] = tested on: Human alphaherpesvirus 1 (HSV-1); experiment: Ratio of ID50/ID90 in HSV-1 infected cells; assay type: ADME, organism-based; conditions: human alphaherpesvirus 1, HSV-1 infected cells; read-out: Therapeutic index; outline: as §3
[9] = tested on: Human alphaherpesvirus 2; experiment: Antiviral activity against herpes simplex type-2 expressed as ED90; assay type: functional; outline: as §2
[10] = tested on: P815; experiment: In vitro inhibitory activity against P815/0 cell line; assay type: functional; conditions: Mus musculus, read-out: ID50 (the source's name); outline: as §1
[11] = tested on: Human alphaherpesvirus 2; experiment: Antiviral activity against herpes simplex type-2 expressed as ED50; assay type: functional; conditions: read-out: ED50 (the source's name); outline: as §2
[12] = tested on: Human alphaherpesvirus 1 (HSV-1); experiment: (§4) Ratio of ID50/ID90 in HSV-1; assay type: ADME, organism-based; conditions: human alphaherpesvirus 1, in vivo; outline: as §3
[13] = tested on: Human alphaherpesvirus 2 (HSV-2); experiment: (§5) Ratio of ID50/ID90 in HSV-2; assay type: ADME, organism-based; conditions: human alphaherpesvirus 2, in vivo; outline: as §3
[14] = tested on: Human alphaherpesvirus 1 (HSV-1); experiment: Ratio of ID50/ID90 in HSV-1 in fected cells; assay type: ADME, organism-based; conditions: human alphaherpesvirus 1, HSV-1 infected cells; read-out: Therapeutic index; outline: as §3
[15] = as §4; assay type: functional
[16] = as §5; assay type: functional
[17] = tested on: Human alphaherpesvirus 1; experiment: Effect of compound on thymidine kinase in the herpes simplex type-2 infected cells; assay type: functional, Human alphaherpesvirus 2

SMILES | Control [1] [%] | IC50 [2] [µM] | IC50 [3] [µM] | ED90 [4] [µM] | selectivity ratio [5] | IC50 [6] [µM] | EC50 [7] [µM] | selectivity ratio [8] | ED90 [9] [µM] | IC50 [10] [µM] | EC50 [11] [µM] | selectivity ratio [12] | selectivity ratio [13] | selectivity ratio [14] | Therapeutic index [15] | Therapeutic index [16] | Control [17] [%]
C=Cc1cn([C@@H]2O[C@H](CO)[C@@H](O)[C@@H]2F)c(=O)[nH]c1=O | 109 | 32.8 | 29 | 0.043 | 19 | 10.8 | 0.009 | 251 | 0.56 | 20.8 | 0.09 |  |  |  |  |  | 
Nc1nc(=O)n([C@@H]2O[C@H](CO)[C@@H](O)[C@@H]2F)cc1/C=C/I | 101 |  |  | 0.74 |  | > 200 | 0.088 |  | 2.3 |  | 0.027 | > 270 | > 87 |  |  |  | 
Cc1cn([C@@H]2O[C@H](CO)[C@@H](O)[C@@H]2F)c(=O)nc1N | 110 |  |  | 0.048 | 15 | 1.5 | 0.006 |  | 0.1 |  | 0.026 |  |  | 31 |  |  | 
Nc1nc(=O)n([C@@H]2O[C@H](CO)[C@@H](O)[C@@H]2F)cc1/C=C/Br | 104 |  |  | 0.52 |  | 23 | 0.068 |  | 4.5 |  | 0.037 |  |  |  | 44 | 5 | 
CCc1cn([C@@H]2O[C@H](CO)[C@@H](O)[C@@H]2F)c(=O)nc1N | 101 |  |  | 0.57 | 29 | 143 | 0.035 | 251 | 4.9 |  | 0.32 |  |  |  |  |  | 
C[Si](C)(C)C#Cc1cn([C@@H]2O[C@H](CO)[C@@H](O)[C@@H]2F)c(=O)[nH]c1=O | 95.8 | 107 | 17.8 | 39.5 | 0.5 | 17.1 | 5.7 | 0.4 | 32.1 | 9.8 | 5.1 |  |  |  |  |  | 
Nc1nc(=O)n([C@@H]2O[C@H](CO)[C@@H](O)[C@@H]2F)cc1/C=C/C(=O)[O-].[Na+] | 111 |  |  | >100 |  | > 200 | > 100 |  | >100 |  | > 100 |  |  |  |  |  | 
O=c1[nH]c(=O)n([C@@H]2O[C@H](CO)[C@@H](O)[C@@H]2F)cc1/C=C/I | 96.2 |  |  | 0.11 | 67 | 56 | 0.037 | 509 | 0.84 |  | 0.15 |  |  |  |  |  | 
Cc1cn([C@@H]2O[C@H](CO)[C@@H](O)[C@@H]2F)c(=O)[nH]c1=O [5-METHYL-2'-FLUOROARAURACIL] | 94.1 | 12.4 | 2.95 | 0.042 |  | 2.8 | 0.01 |  | 0.09 | 0.98 | 0.023 |  |  |  |  |  | 
CCOC(=O)/C=C/c1cn([C@@H]2O[C@H](CO)[C@@H](O)[C@@H]2F)c(=O)nc1N |  |  |  | >100 |  | 126 | > 100 |  | >100 |  | > 100 |  |  |  |  |  | 107
C#Cc1cn([C@@H]2O[C@H](CO)[C@@H](O)[C@@H]2F)c(=O)nc1N | 86.3 | > 300 | 10.1 | 7.5 | 5 | 30 | 2.1 | 4 | 6 | 52.1 | 0.64 |  |  |  |  |  | 
O=c1[nH]c(=O)n([C@@H]2O[C@H](CO)[C@@H](O)[C@@H]2F)cc1/C=C/Cl | 106 |  |  | 0.7 | 29 | 159 | 0.059 | 227 | 5.5 |  | 0.52 |  |  |  |  |  | 
C=Cc1cn([C@@H]2O[C@H](CO)[C@@H](O)[C@@H]2F)c(=O)nc1N | 111 | > 300 | 10.7 | 0.4 | 70 | 41 | 0.025 | 103 | 0.59 | 23.8 | 0.062 |  |  |  |  |  | 
O=c1[nH]c(=O)n([C@H]2C[C@H](O)[C@@H](CO)O2)cc1/C=C/Br [BRIVUDINE] | 110 |  |  | 0.062 | 11 | 191 | 0.019 | 3080 | 17 |  | 0.23 |  |  |  |  |  | 
O=c1[nH]c(=O)n([C@@H]2O[C@H](CO)[C@@H](O)[C@@H]2F)cc1/C=C/Br | 86 |  |  | 0.47 | 138 | 101 | 0.067 | 216 | 0.73 |  | 0.13 |  |  |  |  |  | 
C#Cc1cn([C@@H]2O[C@H](CO)[C@@H](O)[C@@H]2F)c(=O)[nH]c1=O | 90.8 | 84.7 | 23.5 | 46.6 | 8 | 62 | 1.9 | 1.3 | 7.9 | 20.4 | 3 |  |  |  |  |  | 
